Our source for the IC50 and CC50 values is ChEMBL document CHEMBL4765273 (Eur J Med Chem, 2020).

Series [1] has as its system Influenza A virus. The series can be described thus: Antiviral activity against Influenza A virus (A/Duck/Guangdong/674/2014 (H5N6)) group-2 infected in chicken embryo fibroblast assessed as reduction in viral infection preincubated for 1 hrs followed by fibroblast infection and measured after 72 hrs by hemagglutination titre method. The series is classed as functional, organism-based.

In series [2] the test system is Influenza A virus. The series can be described thus: Antiviral activity against Influenza A virus (A/goose/Jiangsu/1306/2014 (H5N8)) group-1 infected in chicken embryo fibroblast assessed as reduction in viral infection preincubated for 1 hrs followed by fibroblast infection and measured after 72 hrs by hemagglutination titre method. The series is classed as functional, organism-based.

Series [3] in a line: Cytotoxicity against chicken embryo fibroblast assessed as reduction in cell viability after 48 hrs by CCK8 assay. Conditions: chicken embryo fibroblasts. Set-up: species or system Gallus gallus. The gist of the method:
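Chicken embryo fibroblasts (1×10^5 cells/mL) were cultured 24 h at 37°C, 5% CO2, washed with serum-free DMEM, then exposed to 2-fold serial compound dilutions in 1% FBS DMEM for 48 h. CCK-8 in 1% FBS DMEM was added for 90 min and absorbance read at 450 nm. CC50 was obtained by curve fitting. Blank and cell controls were included.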
For orientation: Formazan colour is commonly taken as a measure of viable cells.

The test system of series [4] is Influenza A virus. The series can be described thus: Antiviral activity against Influenza A virus (A/goose/Guangdong/SH7/2013(H5N1)) group-1 infected in chicken embryo fibroblast assessed as reduction in viral infection preincubated for 1 hrs followed by fibroblast infection and measured after 72 hrs by hemagglutination titre method. The series is classed as functional, organism-based.

Series [5] relates to Influenza A virus. The series can be described thus: Antiviral activity against Influenza A virus (A/chicken/Hebei/LZF/ 2014(H5N2)) group-2 infected in chicken embryo fibroblast assessed as reduction in viral infection preincubated for 1 hrs followed by fibroblast infection and measured after 72 hrs by hemagglutination titre method. It is filed as functional, organism-based.

One may read the IC50 as the midpoint of a concentration-inhibition curve. The CC50 is the concentration giving 50% cytotoxicity. In the case of `CCC(CC)O[C@@H]1C=C(C(=O)O)C[C@H](NCc2ccc(C#N)cc2)[C@H]1NC(C)=O`, the IC50 is above 10000 nM with Influenza A virus [1], 680 nM in the series on Influenza A virus [2] and above 10000 nM in the series on Influenza A virus [4]. In addition, the CC50 at 48 h in series [3] was above 200000 nM.
Consider `CCC(CC)O[C@@H]1C=C(C(=O)O)C[C@H](NCc2ncc(-c3ccccc3)s2)[C@H]1NC(C)=O`, for which the IC50 in the series on Influenza A virus [1] was 4290 nM; in the series on Influenza A virus [5], 410 nM; with Influenza A virus [2], 490 nM; in the series with Influenza A virus [4], above 10000 nM. For the same molecule, in series [3], the CC50 at 48 h is above 200000 nM.
As for `CCC(CC)O[C@@H]1C=C(C(=O)O)C[C@H](NCc2ccc(F)cc2)[C@H]1NC(C)=O`, the IC50 is 4570 nM in the series with Influenza A virus [1], 110 nM in the series on Influenza A virus [5], 520 nM in the series on Influenza A virus [2] and above 10000 nM in the series with Influenza A virus [4]. In series [3], the CC50 at 48 h is above 200000 nM.
As for `CCC(CC)O[C@@H]1C=C(C(=O)O)C[C@H](NCc2cccc(-c3ccsc3)c2)[C@H]1NC(C)=O`, the IC50 in the series on Influenza A virus [1] is 2620 nM; in the series with Influenza A virus [5], 70 nM; in the series on Influenza A virus [2], 56 nM. Further, in series [3], the CC50 at 48 h was above 200000 nM.
On to `CCC(CC)O[C@@H]1C=C(C(=O)O)C[C@H](NCc2ccc(Br)cc2)[C@H]1NC(C)=O`, for which the IC50 in the series with Influenza A virus [1] is 1990 nM; in the series on Influenza A virus [5], 110 nM; in the series with Influenza A virus [4], 2530 nM. Also, in series [3], the CC50 at 48 h is above 200000 nM.
On to `CCC(CC)O[C@@H]1C=C(C(=O)O)C[C@H](NC/C=C/c2ccc(N(C)C)cc2)[C@H]1NC(C)=O`, for which the half-inhibitory concentration (IC50) with Influenza A virus [1] is 2780 nM; with Influenza A virus [5] it was 65 nM; in the series with Influenza A virus [2] it was 880 nM; in the series with Influenza A virus [4] it was 1290 nM. Besides, in series [3], the CC50 at 48 h was above 200000 nM.
Turning to `CCC(CC)O[C@@H]1C=C(C(=O)O)C[C@H](NS(=O)(=O)c2ccc(C(C)(C)C)cc2)[C@H]1NC(C)=O`, the IC50 in the series on Influenza A virus [1], in the series with Influenza A virus [5] and in the series with Influenza A virus [4] was above 10000 nM throughout. In addition, the CC50 at 48 h in series [3] is above 200000 nM.
As to `CCC(CC)O[C@@H]1C=C(C(=O)O)C[C@H](NCc2cccc(F)c2)[C@H]1NC(C)=O`, the IC50 in the series with Influenza A virus [1] is 3870 nM; in the series with Influenza A virus [5] it was 140 nM; in the series with Influenza A virus [2], 490 nM; in the series on Influenza A virus [4] it was above 10000 nM. Besides, in series [3], the CC50 at 48 h was above 200000 nM.
The matching figures for `CCC(CC)O[C@@H]1C=C(C(=O)O)C[C@H](NCc2ccc([N+](=O)[O-])cc2)[C@H]1NC(C)=O`: 2160 nM, 210 nM, 420 nM, above 10000 nM and above 200000 nM.
For `CCC(CC)O[C@@H]1C=C(C(=O)O)C[C@H](NCc2ccsc2)[C@H]1NC(C)=O`, in that order: 3580 nM, 130 nM, 81 nM, above 10000 nM and above 200000 nM.
The matching figures for `CCC(CC)O[C@@H]1C=C(C(=O)O)C[C@H](NCc2ccc(-c3cccs3)s2)[C@H]1NC(C)=O`: 7120 nM, 83 nM, 72 nM, above 10000 nM and above 200000 nM.
For the molecule `CCC(CC)O[C@@H]1C=C(C(=O)O)C[C@H](NCc2cccc([N+](=O)[O-])c2)[C@H]1NC(C)=O`, the IC50 in the series on Influenza A virus [1] is 2160 nM; with Influenza A virus [5], 240 nM; in the series on Influenza A virus [2], 700 nM; with Influenza A virus [4] it was above 10000 nM. For the same molecule, the CC50 at 48 h in series [3] was above 200000 nM.
With `CCC(CC)O[C@@H]1C=C(C(=O)O)C[C@H](N(Cc2ccsc2)Cc2ccsc2)[C@H]1NC(C)=O`, the IC50 is 3030 nM in the series with Influenza A virus [1], 150 nM with Influenza A virus [5], 880 nM with Influenza A virus [2] and above 10000 nM in the series with Influenza A virus [4]. Moreover, the CC50 at 48 h in series [3] was above 200000 nM.
On to `CCC(CC)O[C@@H]1C=C(C(=O)O)C[C@H](NCc2cccc(C(F)(F)F)c2)[C@H]1NC(C)=O`, for which the IC50 is 3170 nM with Influenza A virus [1], 340 nM in the series on Influenza A virus [5], 750 nM in the series with Influenza A virus [2] and above 10000 nM with Influenza A virus [4]. Moreover, in series [3], the CC50 at 48 h was above 200000 nM.
